This is an account of results in ChEMBL document CHEMBL1641521, “Design, synthesis and antimycobacterial activities of 1-methyl-2-alkenyl-4(1H)-quinolones” (Bioorg Med Chem, 2011).

The structures appear in SMILES notation. In brackets after ≈: the same amount, converted by molar mass.

A short description of data set [1]: Cytotoxicity against human MRC5 cells assessed as metabolic active cells at 30 uM after 72 hrs by XTT assay relative to control. It is filed as ADME, cell-based. To be noted: read-out: Activity. Put shortly: (§1)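 MRC-5 human diploid embryonic lung cells seeded at 5 × 10^4 cells/well, grown 24 h, then exposed 72 h at 37 °C, 5% CO2 to compound. Ethanol stocks were diluted with buffer or water; 0.1% ethanol served as solvent control. XTT added, 4 h further, absorbance 490 nm minus 655 nm reference. Viability given as % of solvent control; triplicate on two plates, n = 6, mean ± SEM.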
Background: Tetrazolium dyes change colour on reduction, which living cells bring about.

Data set [2] concerns Mycolicibacterium smegmatis. The experiment in a line: Antimycobacterial activity against Mycobacterium smegmatis ATCC 19420 after 72 hrs by broth microtiter dilution method. It is filed as functional. The conditions noted are these: ATCC 19420, 72 h. Put shortly: (§2)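 Twofold serial dilution in cation-adjusted Mueller–Hinton broth, final 128–0.25 mg/L, compounds first dissolved in DMSO. Strains grown on Columbia blood agar with 7% defibrinated horse blood; inoculum 5 x 10^5 cfu/mL from 0.5 McFarland suspension in 0.9% NaCl. Three runs in duplicate.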

The nature of data set [3]: Cytotoxicity against human MRC5 cells assessed as metabolic active cells at 100 uM after 72 hrs by XTT assay relative to control. The data set is classed as ADME, cell-based. The conditions noted are these: read-out: Activity. Put shortly:
as §1

Data set [4] can be described thus: Selectivity index, ratio of IC50 for human MRC5 cells to MIC for Mycobacterium smegmatis ATCC 19420. The data set is classed as functional.
The subject of data set [5] is Mycolicibacterium fortuitum. Nature of the data set: Antimycobacterial activity against Mycobacterium fortuitum ATCC 6841 after 72 hrs by broth microtiter dilution method. The data set is classed as functional. To be noted: ATCC 6841, 72 h. Put shortly:
as §2

In a further data set the test system is Mycolicibacterium phlei. Nature of the data set: Antimycobacterial activity against Mycobacterium phlei ATCC 19249 after 72 hrs by broth microtiter dilution method. The conditions noted are these: ATCC 19249, 72 h. It is filed as functional. Put shortly: as §2

For `CCCCCCCC/C=C\CCCc1cc(=O)c2ccccc2n1C`, the viability at 72 h, 30 µM in data set [1] was 76.3%. This compound also came in with an MIC in data set [2] of 5.9 µM (≈ 2 µg/mL). Also, in data set [3], the viability at 72 h, 100 µM worked out at 32%.

Turning to `CC/C=C\CCCCCCCCCc1cc(=O)c2ccccc2n1C`, in data set [1], the viability at 72 h, 30 µM worked out at 95.3%. Besides, 5.9 µM (≈ 2 µg/mL) was the least that counted as inhibitory in data set [2] (MIC). Besides, the Selectivity Index in data set [4] was > 20. Moreover, the viability at 72 h, 100 µM in data set [3] was determined as 95.4%.

For `CCCCCCCCC/C=C\CCCCc1cc(=O)c2ccccc2n1C`, the viability at 72 h, 30 µM in data set [1] was determined as 46.6%. In data set [2], this compound had an MIC of 2.7 µM (≈ 0.992 µg/mL). In data set [3], the viability at 72 h, 100 µM was 0.8%.

Consider `CCCC/C=C\CCCCc1cc(=O)c2ccccc2n1C`, for which the figures for the MIC (in data set [5]; against Mycolicibacterium phlei; in data set [2]) were 8 µg/mL (≈ 26.9 µM), 8 µg/mL (≈ 26.9 µM) and 26.9 µM (≈ 8 µg/mL), respectively. For the same compound, in data set [1], the viability at 72 h, 30 µM turned out to be 96.8%. Also, in data set [3], the viability at 72 h, 100 µM is 83.5%.

For the compound `CCCCCCCCCC/C=C\CCc1cc(=O)c2ccccc2n1C`, the MIC in data set [5] was determined as 1 µg/mL (≈ 2.83 µM); with Mycolicibacterium phlei, 1 µg/mL (≈ 2.83 µM); in data set [2] it was 2.8 µM (≈ 0.99 µg/mL). Also, the viability at 72 h, 30 µM in data set [1] worked out at 55.1%. For the same compound, in data set [3], the viability at 72 h, 100 µM was found to be 4.9%.

Consider `CCCCCCCC/C=C\CCc1cc(=O)c2ccccc2n1C`, for which the viability at 72 h, 30 µM in data set [1] was determined as 88.3%. The compound also returned an MIC in data set [2] of 6.2 µM (≈ 2.02 µg/mL). Besides, the Selectivity Index in data set [4] was > 20. For the same compound, in data set [3], the viability at 72 h, 100 µM is 85.6%.

Consider `CCCCC/C=C\CCCCc1cc(=O)c2ccccc2n1C`, for which the viability at 72 h, 30 µM in data set [1] came to 94.9%. In data set [2], the MIC was determined as 12.9 µM (≈ 4.02 µg/mL). Also, in data set [3], the viability at 72 h, 100 µM turned out to be 88.5%.

For `CCCCCC/C=C\CCc1cc(=O)c2ccccc2n1C`, in data set [1], the viability at 72 h, 30 µM was found to be 73.8%. This compound gave an MIC in data set [2] of 53.9 µM (≈ 16 µg/mL). Also, in data set [3], the viability at 72 h, 100 µM stood at 47.9%.

On to `CCCCCC/C=C\CCCCc1cc(=O)c2ccccc2n1C`, for which, in data set [1], the viability at 72 h, 30 µM was 94.7%. This compound had an MIC in data set [2] of 3.1 µM (≈ 1.01 µg/mL). In addition, the Selectivity Index in data set [4] was > 20. Besides, the viability at 72 h, 100 µM in data set [3] turned out to be 81.2%.

With `CCCCCCCCC/C=C\CCc1cc(=O)c2ccccc2n1C`, in data set [1], the viability at 72 h, 30 µM worked out at 89.7%. Besides, the lowest concentration to inhibit growth in data set [2] (MIC) was 5.9 µM (≈ 2 µg/mL). For the same compound, the Selectivity Index in data set [4] is > 20. Further, the viability at 72 h, 100 µM in data set [3] worked out at 82.1%.

Regarding `CCCCCCCC/C=C\CCCCCCCCc1cc(=O)c2ccccc2n1C`, the viability at 72 h, 30 µM in data set [1] was determined as 84.4%. In data set [2], this compound yielded an MIC of 39.1 µM (≈ 16 µg/mL). In addition, the viability at 72 h, 100 µM in data set [3] came out at 25.5%.

`CCCCCCCCC/C=C\CCCCCCCCc1cc(=O)c2ccccc2n1C`: the viability at 72 h, 30 µM in data set [1] came out at 95.9%. This compound displayed an MIC in data set [2] of 151 µM (≈ 64.1 µg/mL). Further, in data set [3], the viability at 72 h, 100 µM was 19.9%.

Regarding `CCCCCCCCCC/C=C\CCCCCCCCc1cc(=O)c2ccccc2n1C`, the viability at 72 h, 30 µM in data set [1] stood at 98.9%. The same compound registered an MIC in data set [2] of 293 µM (≈ 128 µg/mL). Further, the viability at 72 h, 100 µM in data set [3] is 91.5%.

Turning to `CCCCCCCC/C=C\CCCCCCCc1cc(=O)c2ccccc2n1C`, the viability at 72 h, 30 µM in data set [1] turned out to be 53.4%. In data set [2], the MIC came out at 20.3 µM (≈ 8.03 µg/mL). Further, the viability at 72 h, 100 µM in data set [3] turned out to be 0.4%.

With `CCCCC/C=C\C/C=C\CCCCCCCc1cc(=O)c2ccccc2n1C`, the MIC in data set [5] came out at 4 µg/mL (≈ 10.2 µM); against Mycolicibacterium phlei, 8 µg/mL (≈ 20.3 µM); in data set [2], 5.1 µM (≈ 2.01 µg/mL). The viability at 72 h, 30 µM in data set [1] came out at 44.2%. Besides, the viability at 72 h, 100 µM in data set [3] came to 0.4%.

For the compound `CCCCCCCCCCCCCc1cc(=O)c2ccccc2n1C`, in data set [1], the viability at 72 h, 30 µM turned out to be 102%. Moreover, the MIC in data set [2] stood at 188 µM (≈ 64.1 µg/mL). Also, the viability at 72 h, 100 µM in data set [3] stood at 69.6%.

With `CCCCCCCCCCCCCCCc1cc(=O)c2ccccc2n1C`, in data set [1], the viability at 72 h, 30 µM was 79.8%. This compound gave an MIC in data set [2] of 347 µM (≈ 128 µg/mL). Further, the viability at 72 h, 100 µM in data set [3] was 57.9%.

As for `CCCCCCCCCCCCCCCCCc1cc(=O)c2ccccc2n1C`, the viability at 72 h, 30 µM in data set [1] was 100%. For the same compound, the MIC in data set [2] was > 322 µM. For the same compound, the viability at 72 h, 100 µM in data set [3] was 95.2%.

On to `CCCCCC/C=C/c1cc(=O)c2ccccc2n1C`, for which, in data set [1], the viability at 72 h, 30 µM is 96.8%. The compound also returned an MIC in data set [2] of 14.9 µM (≈ 4.01 µg/mL). In addition, the viability at 72 h, 100 µM in data set [3] worked out at 76.5%.

Regarding `CCCCC/C=C/c1cc(=O)c2ccccc2n1C`, the viability at 72 h, 30 µM in data set [1] is 86.2%. In data set [2], this compound showed an MIC of 62.7 µM (≈ 16 µg/mL). Besides, in data set [3], the viability at 72 h, 100 µM worked out at 77.2%.

Regarding `CCCCCCCCCC/C=C/C=C/c1cc(=O)c2ccccc2n1C`, the viability at 72 h, 30 µM in data set [1] came to 73.8%. This compound also yielded an MIC in data set [2] of 182 µM (≈ 64.1 µg/mL). In addition, in data set [3], the viability at 72 h, 100 µM was determined as 32.5%.

As to `CCCCCCCCCCC/C=C/C=C/c1cc(=O)c2ccccc2n1C`, the values for the MIC (in data set [5]; in the data set with Mycolicibacterium phlei; in data set [2]) were 2 µg/mL (≈ 5.47 µM), 4 µg/mL (≈ 10.9 µM) and 10.9 µM (≈ 3.98 µg/mL), respectively. The viability at 72 h, 30 µM in data set [1] stood at 50.7%. The viability at 72 h, 100 µM in data set [3] came out at 18.5%.

As for `CC[C@@H](CO)NCCN[C@@H](CC)CO` [ETHAMBUTOL], the minimum inhibitory concentration (MIC) in data set [5] is 8 µg/mL (≈ 39.2 µM); with Mycolicibacterium phlei, 4 µg/mL (≈ 19.6 µM).

As to `CCCCC/C=C\CCCCCCc1cc(=O)c2ccccc2n1C` [EVOCARPINE], the values for the MIC (in data set [5]; in the data set on Mycolicibacterium phlei; in data set [2]) were 2 µg/mL (≈ 5.89 µM), 2 µg/mL (≈ 5.89 µM) and 5.9 µM (≈ 2 µg/mL), respectively. Besides, in data set [1], the viability at 72 h, 30 µM worked out at 94%. Further, in data set [3], the viability at 72 h, 100 µM is 87.6%.

In the case of `NNC(=O)c1ccncc1` [ISONIAZID], the MIC in data set [5] came out at 1 µg/mL (≈ 7.29 µM); against Mycolicibacterium phlei, 4 µg/mL (≈ 29.2 µM).

One may read the MIC as the lowest concentration found to suppress growth.
